Test results reported in ChEMBL document CHEMBL1157787, “Design, synthesis and evaluation of progesterone-adenine hybrids as bivalent inhibitors of P-glycoprotein-mediated multidrug efflux” (Bioorg Med Chem Lett, 2010).

Columns and labels:
[1] = biological target: T1, ATP-dependent translocase ABCB1 (Homo sapiens, UniProt P08183); assay: Inhibition of P-glycoprotein-mediated daunorubicin efflux in K562/R7 human leukemic cells overexpressing P-glycoprotein assessed as intracellular accumulation of daunorubicin at 10 uM after 1 hr by flow cytometry relative to progesterone; assay type: cell-based; parameters: scale not given: the % may be the effect or the level left
In short: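 Pgp-overexpressing resistant K562/R7 human leukemic cells; intracellular daunorubicin (1 μM) accumulation measured with compound at 10 μM. Accumulation with progesterone (10 μM) was set as 100%, and compound values were expressed as percent of that, with standard deviation.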

K562 = assay: Cytotoxicity against human K562 cells expressing very low P-glycoprotein at 10 uM after 24 hrs relative to control
[2] = biological target: T1, ATP-dependent translocase ABCB1; assay: Inhibition of P-glycoprotein-mediated daunorubicin efflux in K562/R7 human leukemic cells overexpressing P-glycoprotein assessed as intracellular accumulation of daunorubicin at 10 uM after 1 hr by flow cytometry; assay type: cell-based; parameters: scale not given: the % may be the effect or the level left
In short: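 K562/R7 human leukemic cells overexpressing Pgp; intracellular daunorubicin (1 μM) accumulation measured with test compounds at 10 μM. Progesterone (10 μM) served as positive control; accumulation with progesterone set as 100%, values expressed as percent of progesterone accumulation; standard deviation reported.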

T1 sequence (P08183 whole entry): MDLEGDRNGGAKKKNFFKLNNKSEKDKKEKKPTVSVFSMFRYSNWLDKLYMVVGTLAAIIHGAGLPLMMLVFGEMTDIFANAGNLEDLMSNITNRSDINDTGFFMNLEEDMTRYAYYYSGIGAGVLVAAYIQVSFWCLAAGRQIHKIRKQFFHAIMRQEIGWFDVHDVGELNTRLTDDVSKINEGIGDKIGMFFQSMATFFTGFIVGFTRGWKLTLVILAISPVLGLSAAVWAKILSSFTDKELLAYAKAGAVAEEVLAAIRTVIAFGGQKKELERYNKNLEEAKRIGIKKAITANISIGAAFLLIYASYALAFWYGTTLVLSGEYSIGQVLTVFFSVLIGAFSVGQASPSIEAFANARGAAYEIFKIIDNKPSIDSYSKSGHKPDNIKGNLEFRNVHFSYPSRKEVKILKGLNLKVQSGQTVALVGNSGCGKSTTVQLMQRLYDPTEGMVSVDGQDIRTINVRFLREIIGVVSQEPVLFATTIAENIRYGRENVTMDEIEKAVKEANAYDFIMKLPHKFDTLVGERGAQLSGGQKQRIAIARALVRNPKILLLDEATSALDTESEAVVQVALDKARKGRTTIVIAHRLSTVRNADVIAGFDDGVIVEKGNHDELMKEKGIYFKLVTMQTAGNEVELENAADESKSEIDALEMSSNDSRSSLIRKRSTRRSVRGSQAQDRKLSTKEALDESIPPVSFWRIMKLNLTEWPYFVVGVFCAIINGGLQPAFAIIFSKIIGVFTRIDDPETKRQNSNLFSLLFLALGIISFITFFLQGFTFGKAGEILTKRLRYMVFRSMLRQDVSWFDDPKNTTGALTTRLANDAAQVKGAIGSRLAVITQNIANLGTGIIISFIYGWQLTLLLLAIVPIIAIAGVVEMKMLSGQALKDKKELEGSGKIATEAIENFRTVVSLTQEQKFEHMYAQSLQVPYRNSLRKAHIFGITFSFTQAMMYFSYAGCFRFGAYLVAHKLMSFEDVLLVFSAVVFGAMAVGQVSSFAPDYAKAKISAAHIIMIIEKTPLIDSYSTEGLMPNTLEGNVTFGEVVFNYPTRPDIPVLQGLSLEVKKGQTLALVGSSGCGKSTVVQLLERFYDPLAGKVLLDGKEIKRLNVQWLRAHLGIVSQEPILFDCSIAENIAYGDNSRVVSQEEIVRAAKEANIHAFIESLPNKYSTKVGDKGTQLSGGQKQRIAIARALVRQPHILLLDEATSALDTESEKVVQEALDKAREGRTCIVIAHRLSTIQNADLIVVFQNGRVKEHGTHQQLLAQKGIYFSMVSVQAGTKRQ

SMILES	Activity [1] [%]	Activity (K562) [%]	Activity [2] [%]
C[C@]12CC[C@H]3[C@@H](CCC4=CC(=O)CC[C@@]43C)[C@@H]1CC[C@@H]2C(=O)NCc1ccc(Cn2cnc3c(N)ncnc32)cc1	98.1	80	–
C[C@]12CC[C@H]3[C@@H](CCC4=CC(=O)CC[C@@]43C)[C@@H]1CC[C@@H]2C(=O)NCCCCCCn1cnc2c(N)ncnc21	110.9	80	–
CC(=O)[C@H]1CC[C@H]2[C@@H]3CCC4=CC(=O)CC[C@]4(C)[C@H]3CC[C@]12C [PROGESTERONE]	–	–	25
C[C@]12CC[C@H]3[C@@H](CCC4=CC(=O)CC[C@@]43C)[C@@H]1CC[C@@H]2C(=O)NC[C@H]1CC[C@H](Cn2cnc3c(N)ncnc32)CC1	98.9	80	–
C[C@]12CC[C@H]3[C@@H](CCC4=CC(=O)CC[C@@]43C)[C@@H]1CC[C@@H]2C(=O)NCC#CCn1cnc2c(N)ncnc21	61.2	80	–
C[C@]12CC[C@H]3[C@@H](CCC4=CC(=O)CC[C@@]43C)[C@@H]1CC[C@@H]2C(=O)NC/C=C\Cn1cnc2c(N)ncnc21	86.2	80	–
C[C@]12CC[C@H]3[C@@H](CCC4=CC(=O)CC[C@@]43C)[C@@H]1CC[C@@H]2C(=O)NCCCCn1cnc2c(N)ncnc21	78	80	–
C[C@]12CC[C@H]3[C@@H](CCC4=CC(=O)CC[C@@]43C)[C@@H]1CC[C@@H]2C(=O)NC/C=C/Cn1cnc2c(N)ncnc21	72.2	80	–
